Test results reported in ChEMBL document CHEMBL3046350, “Design, synthesis and herbicidal activity of new iron chelating motifs for HPPD-inhibitors” (Bioorg Med Chem, 2009).

Legend:
Echinochloa crus-galli = experiment: Herbicidal activity against Echinochloa crus-galli (barnyard grass) assessed as reduction in plant growth measured 21 days after compound post-emergence spray application; format: functional
Summary of the method: (§1)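 GR50 = rate giving 50% growth reduction, scored 21 days after postemergence spray. Application rates are expressed in kg/ha.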

Abutilon theophrasti = experiment: Herbicidal activity against Abutilon theophrasti (velvetleaf) assessed as reduction in plant growth measured 21 days after compound post-emergence spray application; format: functional; summary of the method: as §1
[1] = target: T1, 4-hydroxyphenylpyruvate dioxygenase (Arabidopsis thaliana, UniProt P93836); experiment: Inhibition of Arabidopsis thaliana 4-hydroxyphenylpyruvate dioxygenase
T1 sequence (P93836 whole entry): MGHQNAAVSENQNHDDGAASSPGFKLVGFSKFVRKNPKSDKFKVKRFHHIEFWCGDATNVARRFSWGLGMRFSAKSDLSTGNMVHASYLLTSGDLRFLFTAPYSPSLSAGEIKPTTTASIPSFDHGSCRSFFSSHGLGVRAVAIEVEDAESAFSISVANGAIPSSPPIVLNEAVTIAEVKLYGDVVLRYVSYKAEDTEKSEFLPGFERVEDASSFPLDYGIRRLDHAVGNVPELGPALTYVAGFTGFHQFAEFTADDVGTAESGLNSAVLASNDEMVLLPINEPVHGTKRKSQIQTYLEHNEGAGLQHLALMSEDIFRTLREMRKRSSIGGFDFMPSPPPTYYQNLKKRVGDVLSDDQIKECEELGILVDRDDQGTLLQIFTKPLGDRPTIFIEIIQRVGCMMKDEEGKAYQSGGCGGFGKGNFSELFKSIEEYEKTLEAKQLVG
Summary of the method: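 Recombinant Arabidopsis thaliana HPPD enzyme, assayed by a previously published method.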

Chenopodium album = experiment: Herbicidal activity against Chenopodium album assessed as reduction in plant growth measured 21 days after compound post-emergence spray application; format: functional; summary of the method: as §1
Centaurea cyanus = experiment: Herbicidal activity against Centaurea cyanus assessed as reduction in plant growth measured 21 days after compound post-emergence spray application; format: functional
Setaria italica = experiment: Herbicidal activity against Setaria italica assessed as reduction in plant growth measured 21 days after compound post-emergence spray application; format: functional

Compound | GR50 (Echinochloa crus-galli) [kg/ha] | GR50 (Abutilon theophrasti) [kg/ha] | IC50 [1] [µM] | GR50 (Chenopodium album) [kg/ha] | GR50 (Centaurea cyanus) [kg/ha] | GR50 (Setaria italica) [kg/ha]
Cc1nc(C)n(O)c1C(=O)c1ccc(S(C)(=O)=O)c(C2=NOCC2)c1Cl | 2 | >3 | 0.036 | 0.3 | – | –
CCOc1c(S(=O)(=O)CC)ccc(C(=O)/C(=N\O)C(C)=O)c1Cl | >3 | – | 20 | – | >3 | >3
COc1c(S(C)(=O)=O)ccc(C(=O)/C(=N\O)C(C)=O)c1C | >3 | – | > 20 | – | >3 | >3
CSc1ccc(C(=O)/C(=N\O)C(C)=O)c(C)c1Cl | >3 | – | > 20 | – | >3 | >3
CC(=O)/C(=N/O)C(=O)c1ccc(S(C)(=O)=O)c(C2=NOCC2)c1Cl | 2.5 | – | 13 | – | >3 | >3
CCOc1c(S(=O)(=O)CC)ccc(C(=O)c2c(C)ncn2O)c1Cl | >0.5 | >0.5 | 20 | 0.4 | – | –
CCOc1c(S(=O)(=O)CC)ccc(C(=O)c2c(C)nc(C)n2O)c1Cl | 0.5 | 0.1 | 0.048 | 0.05 | – | –
CCOc1c(S(=O)(=O)CC)ccc(C(=O)c2c(C)nc(CC)n2O)c1Cl | >0.5 | >0.5 | 0.071 | 0.2 | – | –
CCOc1c(S(=O)(=O)CC)ccc(C(=O)c2c(C)nc(C(C)C)n2O)c1Cl | >3 | >3 | 0.043 | 1.5 | – | –
CCOc1c(S(=O)(=O)CC)ccc(C(=O)c2c(C)nc(-c3cccs3)n2O)c1Cl | >3 | >3 | > 20 | >3 | – | –
CCOc1c(S(=O)(=O)CC)ccc(C(=O)c2c(C)nc(-c3cccn3C)n2O)c1Cl | >3 | >3 | > 20 | >3 | – | –
CCOc1c(S(=O)(=O)CC)ccc(C(=O)c2c(C)nc(-c3ccccc3)n2O)c1Cl | >0.5 | >0.5 | > 20 | >0.5 | – | –
CCOc1c(S(=O)(=O)CC)ccc(C(=O)c2c(C)nc(-c3ccc(Cl)cc3Cl)n2O)c1Cl | >0.5 | >0.5 | > 20 | >0.5 | – | –
CCOc1c(S(=O)(=O)CC)ccc(C(=O)c2c(C)[n+]([O-])c(C)n2O)c1Cl | >3 | >3 | 0.19 | >3 | – | –
COc1c(S(C)(=O)=O)ccc(C(=O)c2c(C)nc(C)n2O)c1C | >1 | 0.7 | 18 | 0.06 | – | –
CSc1ccc(C(=O)c2c(C)nc(C)n2O)c(C)c1Cl | >0.5 | >0.5 | > 20 | >0.5 | – | –
Cc1nc(C)n(O)c1C(=O)c1ccc(S(C)(=O)=O)cc1Cl | >0.5 | >0.5 | > 20 | >0.5 | – | –
Cc1nc(C)n(O)c1C(=O)c1ccc(S(C)(=O)=O)c2ncccc12 | >1 | >1 | > 20 | >1 | – | –
Cc1cc(C)c(C(=O)c2c(C)nc(C)n2O)c(C)c1 | >3 | >3 | > 20 | >3 | – | –
Cc1[nH]n(C)c(=O)c1C(=O)c1ccc(S(C)(=O)=O)c(C2=NOCC2)c1Cl | <0.01 | <0.01 | 0.19 | <0.01 | – | –
